Assay [1] concerns Staphylococcus aureus. Nature of the assay: microbe, parasite or virus in culture. The settings on record: ATCC 29213, 20 h.
Assay [2] concerns Staphylococcus aureus. Briefly: microbe, parasite or virus in culture. The settings on record: ATCC 25923, 20 h.
Assay [3] can be described thus: microbe, parasite or virus in culture. The note with it: Enterobacter cloacae, ATCC 13047, 20 h.
The test system of the next assay is Bacillus subtilis. Nature of the assay: Inhibition of N-terminal LgBiT-fused Bacillus subtilis NusB expressed in Escherichia coli BL21(DE3)pLysS interaction with C- terminal SmBiT-fused Bacillus subtilis NusE expressed in Escherichia coli BL21(DE3)pLysS at 100 uM preincubated for 10 mins followed by NusE addition and measured after 10 mins by nano-glo luciferase assay relative to control. An outline of the steps: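 NusB and NusE were mixed 1:1 at 1 µM in PBS, with compound at 100 µM. The read-out was percent inhibition of the NusB-NusE interaction.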

Another assay deals with Pseudomonas aeruginosa. Nature of the assay: Antimicrobial activity against Pseudomonas aeruginosa ATCC 27853 incubated for 20 hrs by microdilution method. It is filed as functional. The settings on record: ATCC 27853, 20 h. An outline of the steps: (§1)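 Broth microdilution MIC testing done following CLSI guidelines.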
(Broth dilution looks for growth in wells or tubes with falling amounts of substance.)

The test system of a further assay is Streptococcus pneumoniae. Nature of the assay: Antimicrobial activity against Streptococcus pneumoniae ATCC 49619 incubated for 20 hrs by microdilution method. It is filed as functional. The note with it: ATCC 49619, 20 h. An outline of the steps:
as §1

The next assay relates to Acinetobacter baumannii. Briefly: Antimicrobial activity against Acinetobacter baumannii ATCC 19606 incubated for 20 hrs by microdilution method. The note with it: ATCC 19606 = CIP 70.34 = JCM 6841, 20 h. Format: functional. The procedure, abridged: as §1
The next assay concerns Enterococcus faecium. Briefly: Antimicrobial activity against Enterococcus faecium ATCC 19433 incubated for 20 hrs by microdilution method. It is filed as functional. The note with it: ATCC 19433, 20 h. An outline of the steps:
as §1

Values after ≈ are worked out from the molar mass of the structure shown.

As a reminder, the inhibition is the relative decrease from the control value, in per cent. For `O=[N+]([O-])c1ccc(O)c(/C=N/C2CCCCC2)c1`, the MIC is 8 µg/mL (≈ 32.2 µM) in the assay on Staphylococcus aureus [1]; 4 µg/mL (≈ 16.1 µM) with Staphylococcus aureus [2]; > 256 µg/mL in assay [3]; > 256 µg/mL in the assay with Pseudomonas aeruginosa; 16 µg/mL (≈ 64.4 µM) in the assay on Streptococcus pneumoniae; 256 µg/mL (≈ 1030 µM) in the assay with Acinetobacter baumannii. Moreover, the MIC with Enterococcus faecium was > 256 µg/mL. The compound also showed an inhibition in the assay with Bacillus subtilis of 68.3%.

For the compound `O=[N+]([O-])c1ccc(O)c(CNc2ccc(C(F)(F)F)cc2)c1`, the MIC in the assay on Staphylococcus aureus [1] is 8 µg/mL (≈ 25.6 µM); against Staphylococcus aureus [2] it was 8 µg/mL (≈ 25.6 µM); in assay [3] it was 256 µg/mL (≈ 820 µM); in the assay on Pseudomonas aeruginosa, > 256 µg/mL; with Streptococcus pneumoniae it was 16 µg/mL (≈ 51.2 µM); against Acinetobacter baumannii, 32 µg/mL (≈ 102 µM). Moreover, the MIC against Enterococcus faecium is 32 µg/mL (≈ 102 µM). The inhibition in the assay with Bacillus subtilis was 54.1%.

On to `O=C(O)c1cccc(NCc2cc([N+](=O)[O-])ccc2O)c1`, for which the MIC (with Staphylococcus aureus [1]; against Staphylococcus aureus [2]; in assay [3]; in the assay on Pseudomonas aeruginosa; against Streptococcus pneumoniae; with Acinetobacter baumannii) was > 256 µg/mL throughout. Further, the MIC against Enterococcus faecium is > 256 µg/mL. This compound also returned an inhibition with Bacillus subtilis of 50.8%.

With `O=[N+]([O-])c1ccc(O)c(/C=N/c2ccccc2O)c1`, the MIC against Staphylococcus aureus [1] was 16 µg/mL (≈ 62 µM); in the assay with Staphylococcus aureus [2], 4 µg/mL (≈ 15.5 µM); in assay [3], > 256 µg/mL; against Pseudomonas aeruginosa, > 256 µg/mL; in the assay on Streptococcus pneumoniae it was 64 µg/mL (≈ 248 µM); against Acinetobacter baumannii, 128 µg/mL (≈ 496 µM). Moreover, the MIC with Enterococcus faecium was > 256 µg/mL. Moreover, the inhibition in the assay with Bacillus subtilis worked out at 57.7%.

`C#Cc1cccc(/N=C/c2cccc([N+](=O)[O-])c2O)c1`: the MIC is 256 µg/mL (≈ 961 µM) against Staphylococcus aureus [1]; 256 µg/mL (≈ 961 µM) against Staphylococcus aureus [2]; > 256 µg/mL in assay [3]; 256 µg/mL (≈ 961 µM) in the assay on Pseudomonas aeruginosa; 256 µg/mL (≈ 961 µM) in the assay with Streptococcus pneumoniae; > 256 µg/mL in the assay with Acinetobacter baumannii. Also, the MIC in the assay on Enterococcus faecium was 256 µg/mL (≈ 961 µM). Further, the inhibition in the assay with Bacillus subtilis was 87.7%.

For the compound `O=[N+]([O-])c1ccc(O)c(/C=N/c2cccc3ccccc23)c1`, the MIC in the assay on Staphylococcus aureus [1] was 16 µg/mL (≈ 54.7 µM); with Staphylococcus aureus [2], 4 µg/mL (≈ 13.7 µM); in assay [3] it was > 256 µg/mL; against Pseudomonas aeruginosa, > 256 µg/mL; in the assay with Streptococcus pneumoniae, 32 µg/mL (≈ 109 µM); in the assay on Acinetobacter baumannii, 128 µg/mL (≈ 438 µM). The MIC against Enterococcus faecium is > 256 µg/mL. The same compound gave an inhibition with Bacillus subtilis of 43.4%.

As to `C#Cc1cccc(NCc2cc(C#N)ccc2O)c1`, the MIC is 32 µg/mL (≈ 129 µM) with Staphylococcus aureus [1]; 32 µg/mL (≈ 129 µM) against Staphylococcus aureus [2]; > 256 µg/mL in assay [3]; > 256 µg/mL against Pseudomonas aeruginosa; 16 µg/mL (≈ 64.4 µM) against Streptococcus pneumoniae; > 256 µg/mL against Acinetobacter baumannii. Moreover, the MIC in the assay with Enterococcus faecium is 64 µg/mL (≈ 258 µM). Besides, the inhibition in the assay on Bacillus subtilis was 64.8%.

`O=[N+]([O-])c1ccc(O)c(/C=N/c2cccc(O)c2)c1`: the MIC against Staphylococcus aureus [1] is 64 µg/mL (≈ 248 µM); in the assay with Staphylococcus aureus [2], 16 µg/mL (≈ 62 µM); in assay [3] it was > 256 µg/mL; against Pseudomonas aeruginosa, > 256 µg/mL; in the assay on Streptococcus pneumoniae it was 256 µg/mL (≈ 991 µM); in the assay with Acinetobacter baumannii it was > 256 µg/mL. The MIC against Enterococcus faecium was > 256 µg/mL. Further, the inhibition in the assay on Bacillus subtilis was determined as 96.3%.

With `C#Cc1cccc(NCc2cc(CC#N)ccc2O)c1`, the MIC is 32 µg/mL (≈ 122 µM) with Staphylococcus aureus [1]; 64 µg/mL (≈ 244 µM) in the assay with Staphylococcus aureus [2]; > 256 µg/mL in assay [3]; > 256 µg/mL in the assay with Pseudomonas aeruginosa; 8 µg/mL (≈ 30.5 µM) against Streptococcus pneumoniae; > 256 µg/mL against Acinetobacter baumannii. The compound further showed an MIC in the assay with Enterococcus faecium of 32 µg/mL (≈ 122 µM). Also, the inhibition in the assay with Bacillus subtilis is 44.7%.

On to `C#Cc1cccc(NCc2ccccc2O)c1`, for which the MIC (against Staphylococcus aureus [1]; against Staphylococcus aureus [2]; in assay [3]; in the assay on Pseudomonas aeruginosa; against Streptococcus pneumoniae; in the assay on Acinetobacter baumannii) was > 256 µg/mL in each case. Further, the MIC in the assay with Enterococcus faecium is > 256 µg/mL. In the assay on Bacillus subtilis, the inhibition worked out at 20.3%.

With `O=[N+]([O-])c1ccc(O)c(CNC2CCCCC2)c1`, the MIC (against Staphylococcus aureus [1]; against Staphylococcus aureus [2]; in assay [3]; with Pseudomonas aeruginosa; against Streptococcus pneumoniae; against Acinetobacter baumannii) was > 256 µg/mL each time. Besides, the MIC against Enterococcus faecium is > 256 µg/mL. In addition, the inhibition in the assay on Bacillus subtilis stood at 58.2%.

Values taken from ChEMBL document CHEMBL4364256, “Design, synthesis and biological evaluation of antimicrobial diarylimine and -amine compounds targeting the interaction between the bacterial NusB and NusE proteins” (Eur J Med Chem, 2019).
